ChEMBL document CHEMBL1212855, “1-Azaaurones derived from the naturally occurring aurones as potential antimalarial drugs” (Bioorg Med Chem, 2010)
≈ marks a conversion by molar mass, not a printed value.

tested on: Plasmodium falciparum; test: Antiplasmodial activity against Plasmodium falciparum FcB1/columbia infected in human erythrocytes; format: functional, organism-based; details: not given
Procedure, shortened: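 Blood stages cultured in human erythrocytes in RPMI 1640 with 5% human serum (Trager–Jensen, modified). Cultures were synchronized every 48 h by 5% D-sorbitol lysis. IC50 is the concentration giving 50% inhibition of parasite growth, with chloroquine as the control drug.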

Q: Which IC50 does the source give for `CCc1ccccc1/C=C1\Oc2cc(OC)cc(OC)c2C1=O` here?
A: Its IC50 is 21 µM.

Q: Which IC50 does the source give for `COc1cc2c(c(OC)c1)C(=O)/C(=C/c1ccc(Cl)cc1)N2` here?
A: Its IC50 is 17 µM.

Q: `COc1cc2c(c(OC)c1)C(=O)/C(=C/c1ccc(C)cc1C)N2` was tested. Which IC50 did it give?
A: The IC50 was 3.6 µM.

Q: How did the IC50 turn out when `COc1cc2c(c(OC)c1)C(=O)/C(=C/c1ccc(N3CCOCC3)cc1)N2` was run?
A: Its IC50 is 8.9 µM.

Q: With `COc1cc2c(c(OC)c1)C(=O)/C(=C/c1cc(OC)c(OC)c(OC)c1)N2` as the compound, how does the IC50 read?
A: The IC50 was 1.9 µM.

Q: With `CCc1ccccc1/C=C1\Oc2cc(O)cc(O)c2C1=O` as the compound, how does the IC50 read?
A: The IC50 was 114 µM.

Q: For `COc1cc2c(c(OC)c1)C(=O)/C(=C/c1c(C)c(C)cc(C)c1C)N2`, which IC50 is on record?
A: Its IC50 is 8.9 µM.

Q: Which IC50 does the source give for `COc1cc(OC)c2c(c1)O/C(=C\c1ccc(Br)cc1)C2=O` here?
A: The IC50 was 49.8 µM.

Q: Which IC50 does the source give for `Cc1ccc(/C=C2\Oc3cc(O)cc(O)c3C2=O)cc1` here?
A: The IC50 was 63.4 µM.

Q: Which IC50 does the source give for `O=C1/C(=C/c2ccc(O)cc2)Oc2cc(O)ccc21` here?
A: The IC50 was 130 µM.

Q: `O=C1/C(=C/c2ccccc2)Oc2cc(O)cc(O)c21` was tested. Which IC50 did it give?
A: Its IC50 is 94.5 µM.

Q: `CCCCc1ccc(/C=C2\Oc3cc(OC)cc(OC)c3C2=O)cc1` was tested. Which IC50 did it give?
A: Its IC50 is 11.8 µM.

Q: `COc1cc2c(c(OC)c1)C(=O)/C(=C/c1cc(C)c(C)cc1C)N2` was tested. Which IC50 did it give?
A: Its IC50 is 5.6 µM.

Q: `COc1cc2c(c(OC)c1)C(=O)/C(=C/c1ccc(C(C)(C)C)cc1)N2` was tested. Which IC50 did it give?
A: Its IC50 is 7.2 µM.

Q: With `COc1cc2c(c(OC)c1)C(=O)/C(=C/c1ccc(SC)cc1)N2` as the compound, how does the IC50 read?
A: Its IC50 is 6.7 µM.

Q: Which IC50 does the source give for `COc1cc(OC)c2c(c1)O/C(=C\c1ccc(C(C)(C)C)cc1)C2=O` here?
A: The IC50 was 13.3 µM.

Q: For `COc1cc2c(c(OC)c1)C(=O)/C(=C/c1ccc(N(C)C)cc1)N2`, which IC50 is on record?
A: The IC50 was 3.7 µM.

Q: For `COc1cc2c(c(OC)c1)C(=O)/C(=C/c1ccc(C(C)C)cc1)N2`, which IC50 is on record?
A: Its IC50 is 4.4 µM.

Q: How did the IC50 turn out when `COc1cc2c(c(OC)c1)C(=O)/C(=C/c1c(F)cccc1Cl)N2` was run?
A: The IC50 was 9 µM.

Q: With `COc1cc2c(c(OC)c1)C(=O)/C(=C/c1ccccc1Cl)N2` as the compound, how does the IC50 read?
A: Its IC50 is 9.9 µM.

Q: With `CCc1ccc(/C=C2\Oc3cc(O)ccc3C2=O)cc1` as the compound, how does the IC50 read?
A: Its IC50 is 28 µM.

Q: `COc1cc(OC)c(/C=C2\Nc3cc(OC)cc(OC)c3C2=O)c(OC)c1` was tested. Which IC50 did it give?
A: The IC50 was 1.9 µM.

Q: With `COc1cc(OC)c2c(c1)O/C(=C\c1ccc(-c3ccncc3)cc1)C2=O` as the compound, how does the IC50 read?
A: The IC50 was 85 µM.

Q: How did the IC50 turn out when `COc1cc2c(c(OC)c1)C(=O)/C(=C/c1c(C)cccc1C)N2` was run?
A: Its IC50 is 9.1 µM.

Q: How did the IC50 turn out when `COc1cc(OC)c2c(c1)O/C(=C\c1ccccc1)C2=O` was run?
A: The IC50 was 60.3 µM.

Q: Which IC50 does the source give for `C#Cc1ccc(/C=C2\Nc3cc(OC)cc(OC)c3C2=O)cc1` here?
A: The IC50 was 13.4 µM.

Q: For `COc1cc2c(c(OC)c1)C(=O)/C(=C/c1ccc(Br)cc1)N2`, which IC50 is on record?
A: Its IC50 is 49.8 µM.

Q: With `COc1cc(OC)c2c(c1)O/C(=C\c1ccc(F)cc1)C2=O` as the compound, how does the IC50 read?
A: Its IC50 is 86.7 µM.

Q: For `CCc1ccc(/C=C2\Nc3cc(OC)cc(OC)c3C2=O)cc1`, which IC50 is on record?
A: The IC50 was 1 µM.

Q: `CCCCc1ccc(/C=C2\Nc3cc(OC)cc(OC)c3C2=O)cc1` was tested. Which IC50 did it give?
A: The IC50 was 4.1 µM.

Q: With `CCc1ccccc1/C=C1\Nc2cc(OC)cc(OC)c2C1=O` as the compound, how does the IC50 read?
A: The IC50 was 12.8 µM.

Q: With `COc1cc2c(c(OC)c1)C(=O)/C(=C/c1cc(Cl)ccc1Cl)N2` as the compound, how does the IC50 read?
A: The IC50 was 8.4 µM.

Q: `COc1ccc(/C=C2\Nc3cc(OC)cc(OC)c3C2=O)c(OC)c1` was tested. Which IC50 did it give?
A: The IC50 was 5 µM.

Q: For `COc1cc(OC)c2c(c1)O/C(=C\c1ccc(-c3ccccc3)cc1)C2=O`, which IC50 is on record?
A: The IC50 was 234 µM.

Q: For `COc1ccc(/C=C2\Oc3cc(OC)cc(OC)c3C2=O)cc1` [4,4',6-TRIMETHOXY-AURONE], which IC50 is on record?
A: The IC50 was 11 µM.

tested on: Mus musculus; test: Toxicity against CD mouse at 20 mg/kg, ip qd for 4 days; format: organism-based; design: dose 20 mg/kg, route intraperitoneal; details: in vivo, 96 h

Q: `CCc1ccc(/C=C2\Nc3cc(OC)cc(OC)c3C2=O)cc1` was tested. Which Activity did it give?
A: Its Activity is “Non-toxic”.

tested on: Plasmodium vinckei petteri; test: Antimalarial activity against Plasmodium vinckei petteri infected in CD mice (Mus musculus) assessed as inhibition of parasitaemia at 1 mg/kg, intraperitoneal daily for 4 days measured on day 5; format: functional; details: ip
Procedure, shortened: (§1)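 Four-day suppressive test: female CD mice (mean body weight 20 2 g) infected with 10⁶ P. vinckei petteri-infected red blood cells in RPMI on day 0. Groups of five treated intraperitoneally days 0–3 at 1, 10 or 20 mg/kg/day. Controls received RPMI alone or chloroquine (1 and 10 mg/kg). Giemsa-stained tail-blood smears, at least 5000 erythrocytes counted. Inhibition % = (control − treated parasitaemia)/control × 100.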

Q: For `CCN(CC)CCCC(C)Nc1ccnc2cc(Cl)ccc12` (stereo not drawn) [CHLOROQUINE], which inhibition in vivo at 1 mg/kg is on record?
A: The inhibition in vivo at 1 mg/kg was 0%.

Q: With `CCc1ccc(/C=C2\Nc3cc(OC)cc(OC)c3C2=O)cc1` as the compound, how does the inhibition in vivo at 1 mg/kg read?
A: Its inhibition in vivo at 1 mg/kg is 3%.

tested on: Plasmodium vinckei petteri; test: Antimalarial activity against Plasmodium vinckei petteri infected in CD mice (Mus musculus) assessed as inhibition of parasitaemia at 10 mg/kg, intraperitoneal daily for 4 days measured on day 5; format: functional; details: ip; procedure, shortened: as §1

Q: With `CCN(CC)CCCC(C)Nc1ccnc2cc(Cl)ccc12` (stereo not drawn) [CHLOROQUINE] as the compound, how does the inhibition in vivo at 10 mg/kg read?
A: Its inhibition in vivo at 10 mg/kg is 100%.

Q: How did the inhibition in vivo at 10 mg/kg turn out when `CCc1ccc(/C=C2\Nc3cc(OC)cc(OC)c3C2=O)cc1` was run?
A: Its inhibition in vivo at 10 mg/kg is 17%.

tested on: Plasmodium vinckei petteri; test: Antimalarial activity against Plasmodium vinckei petteri infected in CD mice (Mus musculus) assessed as inhibition of parasitaemia at 20 mg/kg, intraperitoneal daily for 4 days measured on day 5; format: functional; details: ip; procedure, shortened: as §1

Q: For `CCc1ccc(/C=C2\Nc3cc(OC)cc(OC)c3C2=O)cc1`, which inhibition in vivo at 20 mg/kg is on record?
A: The inhibition in vivo at 20 mg/kg was 0%.

tested on: Plasmodium vinckei petteri; test: Antimalarial activity against Plasmodium vinckei petteri infected in CD mice (Mus musculus) assessed as inhibition of parasitaemia dosed daily for 4 days measured on day 5; format: functional; details: not given; procedure, shortened: as §1

Q: `CCN(CC)CCCC(C)Nc1ccnc2cc(Cl)ccc12` (stereo not drawn) [CHLOROQUINE] was tested. Which ED50 did it give?
A: The ED50 was 5 mg/mL (≈ 15.6 mM).

Q: For `CCc1ccc(/C=C2\Nc3cc(OC)cc(OC)c3C2=O)cc1`, which ED50 is on record?
A: Its ED50 is over 20 mg/kg.
